For one molecule, Activity and inhibition results are on record in ChEMBL document CHEMBL4229344 (Eur J Med Chem, 2018).

The target in experiment [1] is Mitogen-activated protein kinase kinase kinase 19 (Homo sapiens) (UniProt Q56UN5). Kind of experiment: Binding affinity to wild-type human partial length YSK4 (T1019 to H1328 residues) expressed in mammalian expression system assessed as residual binding level at 1 uM by Kinomescan method relative to control.
For experiment [2], the target named is Platelet-derived growth factor receptor alpha (Homo sapiens, UniProt P16234). Description: Inhibition of PDGFRalpha in human EOL-1 cells assessed as decrease in ERK phosphorylation at T202/Y204 residues after 2 hrs in presence of PDGF-AA by Western blot analysis. The experiment is classed as cell-based. For orientation: In western blotting, separated proteins are transferred to a membrane and probed.
Chain of Platelet-derived growth factor receptor alpha (P16234 whole entry): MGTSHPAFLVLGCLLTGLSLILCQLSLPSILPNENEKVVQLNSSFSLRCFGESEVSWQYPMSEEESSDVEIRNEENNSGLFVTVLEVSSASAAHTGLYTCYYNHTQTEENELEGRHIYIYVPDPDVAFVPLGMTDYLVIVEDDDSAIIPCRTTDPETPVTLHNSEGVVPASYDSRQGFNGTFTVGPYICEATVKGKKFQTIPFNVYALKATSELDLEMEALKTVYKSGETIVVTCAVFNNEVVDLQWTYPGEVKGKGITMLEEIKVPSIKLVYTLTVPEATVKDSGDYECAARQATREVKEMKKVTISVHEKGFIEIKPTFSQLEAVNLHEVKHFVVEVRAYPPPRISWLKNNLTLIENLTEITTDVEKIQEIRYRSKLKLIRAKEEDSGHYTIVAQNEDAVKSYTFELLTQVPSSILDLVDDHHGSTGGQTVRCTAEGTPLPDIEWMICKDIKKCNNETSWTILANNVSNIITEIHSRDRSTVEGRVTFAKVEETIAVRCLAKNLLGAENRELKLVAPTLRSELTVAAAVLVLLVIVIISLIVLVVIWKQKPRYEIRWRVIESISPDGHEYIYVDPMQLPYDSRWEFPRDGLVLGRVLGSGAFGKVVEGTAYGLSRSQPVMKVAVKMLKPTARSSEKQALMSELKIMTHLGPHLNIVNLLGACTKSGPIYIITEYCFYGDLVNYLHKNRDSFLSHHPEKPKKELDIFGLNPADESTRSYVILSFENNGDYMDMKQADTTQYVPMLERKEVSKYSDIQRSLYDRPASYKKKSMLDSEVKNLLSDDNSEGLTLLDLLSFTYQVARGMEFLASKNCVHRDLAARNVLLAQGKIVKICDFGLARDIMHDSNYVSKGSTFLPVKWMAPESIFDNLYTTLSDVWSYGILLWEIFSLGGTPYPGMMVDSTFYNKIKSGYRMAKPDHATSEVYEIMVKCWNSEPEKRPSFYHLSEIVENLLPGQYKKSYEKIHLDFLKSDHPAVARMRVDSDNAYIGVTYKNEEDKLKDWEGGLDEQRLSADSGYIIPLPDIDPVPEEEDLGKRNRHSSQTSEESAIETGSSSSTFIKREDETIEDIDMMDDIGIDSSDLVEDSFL

Experiment [3] addresses Serine/threonine-protein kinase D2 (Homo sapiens) (UniProt Q9BZL6). Kind of experiment: Binding affinity to wild-type human partial length PRKD2 (A519 to E838 residues) expressed in bacterial expression system assessed as residual binding level at 1 uM by Kinomescan method relative to control.
Experiment [4] has as its target Myosin light chain kinase, smooth muscle (Homo sapiens) (UniProt Q15746). Kind of experiment: Binding affinity to wild-type human full length MYLK (M854 to E1845 residues) expressed in mammalian expression system assessed as residual binding level at 1 uM by Kinomescan method relative to control. A digest of the protocol:
(§1)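 Single-concentration KINOMEscan (DiscoverX) binding screen at 1 μM against a panel of 468 purified kinases and mutants. The read-out is binding relative to control.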

Experiment [5] deals with Cyclin-dependent kinase 13 (Homo sapiens) (UniProt Q14004). Description: Binding affinity to wild-type human partial length CDC2L5 (H675 to S1054 residues) expressed in mammalian expression system assessed as residual binding level at 1 uM by Kinomescan method relative to control.
For experiment [6], the target named is Casein kinase I isoform gamma-3 (Homo sapiens) (UniProt Q9Y6M4). Description: Binding affinity to wild-type human full length CSNK1G3 (M1 to K447 residues) expressed in bacterial expression system assessed as residual binding level at 1 uM by Kinomescan method relative to control. The procedure, abridged:
(§2)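 KINOMEscan competition binding against 468 purified kinases/mutants, test compound at 1 µM; residual binding relative to control.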

For experiment [7], the target named is Homeodomain-interacting protein kinase 2 (Homo sapiens) (UniProt Q9H2X6). Description: Binding affinity to wild-type human partial length HIPK2 (M153 to S564 residues) expressed in mammalian expression system assessed as residual binding level at 1 uM by Kinomescan method relative to control.
Chain of Homeodomain-interacting protein kinase 2 (Homo sapiens) (Q9H2X6 whole entry, looked up, the tested form may be a part): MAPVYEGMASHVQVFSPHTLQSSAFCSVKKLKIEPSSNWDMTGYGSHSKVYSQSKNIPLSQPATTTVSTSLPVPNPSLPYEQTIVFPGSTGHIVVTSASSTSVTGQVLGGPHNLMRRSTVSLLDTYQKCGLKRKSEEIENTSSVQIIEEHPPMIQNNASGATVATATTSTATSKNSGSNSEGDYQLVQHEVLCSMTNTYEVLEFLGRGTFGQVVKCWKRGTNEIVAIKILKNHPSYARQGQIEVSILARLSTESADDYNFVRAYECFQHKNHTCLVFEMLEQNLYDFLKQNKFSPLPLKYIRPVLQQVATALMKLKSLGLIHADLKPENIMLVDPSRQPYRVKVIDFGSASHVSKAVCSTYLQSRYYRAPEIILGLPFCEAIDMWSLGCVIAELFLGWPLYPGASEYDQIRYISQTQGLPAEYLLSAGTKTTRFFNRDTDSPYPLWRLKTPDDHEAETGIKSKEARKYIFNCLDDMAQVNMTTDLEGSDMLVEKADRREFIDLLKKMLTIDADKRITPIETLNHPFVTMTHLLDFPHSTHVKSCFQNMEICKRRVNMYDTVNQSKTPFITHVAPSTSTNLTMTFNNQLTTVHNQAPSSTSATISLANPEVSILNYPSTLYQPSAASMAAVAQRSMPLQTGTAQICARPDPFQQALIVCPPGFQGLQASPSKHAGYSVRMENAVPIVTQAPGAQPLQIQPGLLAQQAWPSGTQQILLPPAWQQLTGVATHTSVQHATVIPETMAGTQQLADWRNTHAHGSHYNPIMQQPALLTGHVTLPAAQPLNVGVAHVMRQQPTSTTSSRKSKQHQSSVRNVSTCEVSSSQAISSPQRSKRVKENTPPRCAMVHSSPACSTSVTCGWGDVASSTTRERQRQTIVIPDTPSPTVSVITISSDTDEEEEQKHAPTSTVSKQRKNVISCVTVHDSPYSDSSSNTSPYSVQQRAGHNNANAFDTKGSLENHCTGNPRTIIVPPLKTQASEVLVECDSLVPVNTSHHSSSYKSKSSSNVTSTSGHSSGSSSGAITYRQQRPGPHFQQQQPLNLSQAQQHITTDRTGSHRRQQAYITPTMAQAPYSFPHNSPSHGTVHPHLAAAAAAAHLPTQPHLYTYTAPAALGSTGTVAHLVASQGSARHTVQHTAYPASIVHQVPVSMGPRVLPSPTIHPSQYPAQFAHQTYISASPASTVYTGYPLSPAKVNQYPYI
In experiment [8] the target is Fibroblast growth factor receptor 1 (Homo sapiens) (UniProt P11362). Description: Binding affinity to wild-type human partial length FGFR1 (P357 to V669 residues) expressed in bacterial expression system assessed as residual binding level at 1 uM by Kinomescan method relative to control.
The target in experiment [9] is Epidermal growth factor receptor (Homo sapiens) (UniProt P00533). Kind of experiment: Binding affinity to human partial length EGFR E746-A750del mutant expressed in bacterial expression system assessed as residual binding level at 1 uM by Kinomescan method relative to control. A digest of the protocol: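 Kinome-wide single-concentration binding screen (KINOMEscan) at 1 μM against a panel of 468 purified kinases and mutants. Read-out is relative binding of each kinase compared with control. Selectivity across the panel was summarised as an S(10) score.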
Chain of Epidermal growth factor receptor (Homo sapiens) (P00533 whole entry): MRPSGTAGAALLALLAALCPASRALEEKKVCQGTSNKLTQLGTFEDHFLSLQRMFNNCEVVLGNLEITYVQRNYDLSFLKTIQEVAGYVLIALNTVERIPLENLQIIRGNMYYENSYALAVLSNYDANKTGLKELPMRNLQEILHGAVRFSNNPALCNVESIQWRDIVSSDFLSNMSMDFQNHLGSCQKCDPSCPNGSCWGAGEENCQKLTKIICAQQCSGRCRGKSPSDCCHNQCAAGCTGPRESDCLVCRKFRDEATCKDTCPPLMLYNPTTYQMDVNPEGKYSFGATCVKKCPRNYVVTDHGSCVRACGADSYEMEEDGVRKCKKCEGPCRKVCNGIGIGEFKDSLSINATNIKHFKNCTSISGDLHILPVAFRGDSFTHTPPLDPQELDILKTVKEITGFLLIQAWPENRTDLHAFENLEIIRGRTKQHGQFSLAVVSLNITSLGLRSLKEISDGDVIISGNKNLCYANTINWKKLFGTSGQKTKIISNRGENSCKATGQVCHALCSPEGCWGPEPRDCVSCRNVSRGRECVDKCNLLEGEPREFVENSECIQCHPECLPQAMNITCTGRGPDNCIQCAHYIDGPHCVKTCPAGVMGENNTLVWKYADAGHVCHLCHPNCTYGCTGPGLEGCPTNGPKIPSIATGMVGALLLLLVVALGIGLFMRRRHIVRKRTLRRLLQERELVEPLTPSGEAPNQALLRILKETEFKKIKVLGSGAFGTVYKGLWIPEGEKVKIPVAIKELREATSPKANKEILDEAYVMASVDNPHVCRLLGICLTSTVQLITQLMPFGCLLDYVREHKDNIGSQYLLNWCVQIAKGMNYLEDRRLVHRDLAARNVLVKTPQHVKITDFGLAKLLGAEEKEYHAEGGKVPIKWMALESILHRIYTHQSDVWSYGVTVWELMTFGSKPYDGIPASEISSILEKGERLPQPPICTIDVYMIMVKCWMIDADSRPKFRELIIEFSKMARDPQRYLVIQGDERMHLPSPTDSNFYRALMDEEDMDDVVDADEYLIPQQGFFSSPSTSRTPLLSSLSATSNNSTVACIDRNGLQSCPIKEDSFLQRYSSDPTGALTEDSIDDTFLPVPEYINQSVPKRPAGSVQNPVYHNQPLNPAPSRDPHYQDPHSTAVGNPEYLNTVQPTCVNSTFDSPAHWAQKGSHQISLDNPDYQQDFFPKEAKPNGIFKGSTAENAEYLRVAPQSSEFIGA

In experiment [10] the target is Muscle, skeletal receptor tyrosine-protein kinase (Homo sapiens) (UniProt O15146). Description: Binding affinity to wild-type human partial length MUSK (M553 to V869 residues) expressed in bacterial expression system assessed as residual binding level at 1 uM by Kinomescan method relative to control.
For experiment [11], the target named is Ephrin type-A receptor 1 (Homo sapiens) (UniProt P21709). Description: Binding affinity to wild-type human partial length EPHA1 (V588 to I913 residues) expressed in bacterial expression system assessed as residual binding level at 1 uM by Kinomescan method relative to control.
The target in experiment [12] is Tyrosine-protein kinase Srms (Homo sapiens) (UniProt Q9H3Y6). Kind of experiment: Binding affinity to wild-type human partial length SRMS (L208 to P488 residues) expressed in mammalian expression system assessed as residual binding level at 1 uM by Kinomescan method relative to control.
For experiment [13], the target named is Tyrosine-protein kinase CSK (Homo sapiens) (UniProt P41240). Kind of experiment: Binding affinity to wild-type human full length CSK (M1 to L450 residues) expressed in bacterial expression system assessed as residual binding level at 1 uM by Kinomescan method relative to control. A digest of the protocol:
as §2

Experiment [14] concerns the target SRSF protein kinase 2 (Homo sapiens) (UniProt P78362). Kind of experiment: Binding affinity to wild-type human full length SRPK2 (M1 to S686 residues) expressed in bacterial expression system assessed as residual binding level at 1 uM by Kinomescan method relative to control. The procedure, abridged:
as §1

The target in experiment [15] is Cytoplasmic tyrosine-protein kinase BMX (Homo sapiens) (UniProt P51813). Kind of experiment: Binding affinity to wild-type human full length BMX (M1 to H675 residues) expressed in bacterial expression system assessed as residual binding level at 1 uM by Kinomescan method relative to control. A digest of the protocol:
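Single-concentration (1 μM) competition-binding screen run by KINOMEscan against a panel of 468 purified kinases and mutants. The read-out is the relative binding activity of the test compound to each kinase.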

Experiment [16] deals with Platelet-derived growth factor receptor beta (Homo sapiens, UniProt P09619). Kind of experiment: Binding affinity to wild-type human partial length PDGFRbeta (V582 to Y1009 residues) expressed in bacterial expression system assessed as residual binding level at 1 uM by Kinomescan method relative to control. The procedure, abridged: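 KINOMEscan competition binding against a panel of 468 purified kinases/mutants, compound tested at 1 μM; readout is relative binding activity versus control.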

In a further experiment the test system is NCI-H1703. Description: Cell cycle arrest in human NCI-H1703 cells assessed as accumulation at G0/G1 phase after 72 hrs by propidium iodide/RNase staining-based flow cytometric analysis. The experiment is classed as functional. A digest of the protocol: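 Cells treated with compound or DMSO for the stated periods, fixed overnight in 70% cold ethanol at −20 °C, stained with PI/RNase buffer, then analysed by flow cytometry for cell-cycle distribution. For NCI-H1703 stimulation, PDGF AA was used at 100 ng/mL.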
(In flow cytometry, cells or beads pass a laser one at a time.)

Experiment [17] has as its target Serine/threonine-protein kinase PAK 4 (Homo sapiens) (UniProt O96013). Kind of experiment: Binding affinity to wild-type human partial length PAK4 (Q144 to R438 residues) expressed in bacterial expression system assessed as residual binding level at 1 uM by Kinomescan method relative to control.
The target in experiment [18] is Ribosomal protein S6 kinase alpha-1 (Homo sapiens) (UniProt Q15418). Kind of experiment: Binding affinity to wild-type human partial length N-terminal RSK1 Kinase domain 1 (M1 to E388 residues) expressed in bacterial expression system assessed as residual binding level at 1 uM by Kinomescan method relative to control.
In experiment [19] the target is Tyrosine-protein kinase JAK3 (Homo sapiens) (UniProt P52333). Description: Binding affinity to wild-type human partial length JAK3 JH1 catalytic domain (I781 to S1124 residues) expressed in mammalian expression system assessed as residual binding level at 1 uM by Kinomescan method relative to control.
Experiment [20] deals with Serine/threonine-protein kinase 35 (Homo sapiens) (UniProt Q8TDR2). Kind of experiment: Binding affinity to wild-type human partial length STK35 (G182 to A534 residues) expressed in bacterial expression system assessed as residual binding level at 1 uM by Kinomescan method relative to control.

Chain of SRSF protein kinase 2 (Homo sapiens) (P78362 whole entry, looked up, the tested form may be a part): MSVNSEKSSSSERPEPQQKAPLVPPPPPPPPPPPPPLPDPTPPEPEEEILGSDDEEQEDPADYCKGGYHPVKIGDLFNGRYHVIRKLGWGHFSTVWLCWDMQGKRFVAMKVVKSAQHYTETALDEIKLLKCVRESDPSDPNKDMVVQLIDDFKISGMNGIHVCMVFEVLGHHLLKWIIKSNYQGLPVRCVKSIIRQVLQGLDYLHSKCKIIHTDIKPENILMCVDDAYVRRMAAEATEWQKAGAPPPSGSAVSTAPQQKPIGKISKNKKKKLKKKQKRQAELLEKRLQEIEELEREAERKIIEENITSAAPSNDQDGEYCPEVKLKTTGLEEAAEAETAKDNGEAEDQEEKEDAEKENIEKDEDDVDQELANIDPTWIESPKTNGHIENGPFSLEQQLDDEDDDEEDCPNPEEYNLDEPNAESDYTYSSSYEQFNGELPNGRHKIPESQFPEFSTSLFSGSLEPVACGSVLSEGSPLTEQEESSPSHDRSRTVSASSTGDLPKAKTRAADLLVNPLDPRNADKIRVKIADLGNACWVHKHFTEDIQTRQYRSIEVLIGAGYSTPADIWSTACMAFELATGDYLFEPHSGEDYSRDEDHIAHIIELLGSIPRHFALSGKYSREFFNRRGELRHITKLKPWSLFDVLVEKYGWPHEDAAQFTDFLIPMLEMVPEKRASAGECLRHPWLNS
Chain of Casein kinase I isoform gamma-3 (Homo sapiens) (Q9Y6M4 whole entry, looked up, the tested form may be a part, canonical isoform): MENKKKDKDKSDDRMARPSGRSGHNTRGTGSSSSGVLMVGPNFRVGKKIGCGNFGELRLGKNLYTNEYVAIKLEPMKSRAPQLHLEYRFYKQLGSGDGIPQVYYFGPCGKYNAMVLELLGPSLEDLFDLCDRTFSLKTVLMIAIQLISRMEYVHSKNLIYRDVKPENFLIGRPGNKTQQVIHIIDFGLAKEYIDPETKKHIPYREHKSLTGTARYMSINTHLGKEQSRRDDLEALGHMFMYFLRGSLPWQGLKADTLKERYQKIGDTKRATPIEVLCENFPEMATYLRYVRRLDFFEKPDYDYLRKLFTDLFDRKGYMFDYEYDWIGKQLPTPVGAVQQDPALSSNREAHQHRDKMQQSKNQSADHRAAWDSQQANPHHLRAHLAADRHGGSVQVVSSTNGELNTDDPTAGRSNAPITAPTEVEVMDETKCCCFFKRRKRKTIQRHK
Chain of Tyrosine-protein kinase CSK (Homo sapiens) (P41240 2-450 limits assumed): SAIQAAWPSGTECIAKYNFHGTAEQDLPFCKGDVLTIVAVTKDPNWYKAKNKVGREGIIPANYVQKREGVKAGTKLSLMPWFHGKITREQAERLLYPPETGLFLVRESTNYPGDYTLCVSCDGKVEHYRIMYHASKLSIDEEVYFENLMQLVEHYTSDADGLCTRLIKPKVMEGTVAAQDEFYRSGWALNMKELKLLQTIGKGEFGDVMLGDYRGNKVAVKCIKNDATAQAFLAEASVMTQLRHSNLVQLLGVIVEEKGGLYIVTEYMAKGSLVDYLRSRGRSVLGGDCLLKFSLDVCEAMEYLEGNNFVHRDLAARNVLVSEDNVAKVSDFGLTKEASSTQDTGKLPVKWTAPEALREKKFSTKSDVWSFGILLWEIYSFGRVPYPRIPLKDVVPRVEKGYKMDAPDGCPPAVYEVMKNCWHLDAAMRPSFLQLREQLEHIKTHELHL

On to `Cc1ccc(NC(=O)c2ccc(CN(CCN(C)C)C(=O)c3cccnc3)cc2)cc1Nc1nccc(-c2cccnc2)n1`, for which the Activity is 96% in experiment [1]; 93% in experiment [3]; 100% in experiment [4]; 100% in [5]; 92% in experiment [6]; 100% in experiment [7]. Besides, the Activity in experiment [8] was 98%; in experiment [9] it was 100%; in experiment [10], 100%; in experiment [11], 100%; in [12] it was 97%; in experiment [13] it was 92%. Also, the Activity in experiment [14] is 86%; in experiment [15], 100%; in [16] it was 0.7%; in the experiment with NCI-H1703, “Dose-dependent effect”; in experiment [17], 98%; in experiment [18] it was 99%. Moreover, the Activity in [19] and in [20] was 100% in each case. Also, the inhibition result in experiment [2] was “Dose-dependent effect”.
